{
  "source": "ChEMBL document CHEMBL1127345",
  "about": "“Synthesis, binding properties, and 18F labeling of fluorocarazolol, a high-affinity beta-adrenergic receptor antagonist” (J Med Chem, 1994)",
  "key": {"Mus musculus [1]": {"system": "Mus musculus", "assay": "The in vivo tissue distribution of mouse blood with Propranolol administration after 180 min, value was fractional dose per fractional body weight of the organ", "format": "ADME, organism-based", "conditions": "3 h", "how_it_was_run": "(§1)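 Male CF-1 mice (25–30 g), given 2 mg sodium pentobarbital ip 30 min before tracer. Blocked groups received propranolol iv by tail vein, 0.1 mL of 1 mg/mL. About 30 min later, 0.1 mL of [18F]tracer (1–2 mCi/mL) was injected by tail vein. Mice were killed by cervical dislocation at set times, and organs were weighed and counted. Uptake is %ID/g × body weight/100, average ± SD; n=5 for heart, brain, blood, lung, kidney, liver and bone.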"}, "Mus musculus [2]": {"system": "Mus musculus", "assay": "The in vivo tissue distribution of mouse liver with Propranolol administration after 10 min, value was fractional dose per fractional body weight of the organ", "format": "ADME, organism-based", "how_it_was_run": "as §1"}, "Mus musculus [3]": {"system": "Mus musculus", "assay": "The in vivo tissue distribution of mouse heart with Propranolol preadministration in 10 min, value was fractional dose per fractional body weight of the organ", "format": "ADME, organism-based", "how_it_was_run": "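Male CF-1 mice (25–30 g), anesthetised with 2 mg sodium pentobarbital ip 30 min before tracer. Where blocked, propranolol iv via tail vein (0.1 mL of […]; […]) about 30 min before tracer. Tracer given by tail vein, 0.1 mL at 1–2 mCi/mL. Mice killed by cervical dislocation at set times, organs weighed and counted. %ID/g × body weight/100 gives unitless uptake. Heart, brain, blood, lung, kidney, liver and bone n=5; average ± SD.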"}, "Mus musculus [4]": {"system": "Mus musculus", "assay": "The in vivo tissue distribution of mouse blood without Propranolol preadministration in 180 min, value was fractional dose per fractional body weight of the organ", "conditions": "3 h"}, "Mus musculus [5]": {"system": "Mus musculus", "assay": "The in vivo tissue distribution of mouse heart without Propranolol preadministration in 40 min, value was fractional dose per fractional body weight of the organ"}},
  "data": [
    {"molecule": "CC(C[18F])NC[C@H](O)COc1cccc2[nH]c3ccccc3c12", "note": "(stereo not given in full)", "values": [
      {"measurement": "Dose/organ", "setting": "Mus musculus [1]", "value": 0.15},
      {"measurement": "Dose/organ", "setting": "Mus musculus [2]", "value": 2.89},
      {"measurement": "Dose/organ", "setting": "Mus musculus [3]", "value": 1.1},
      {"measurement": "Dose/organ", "setting": "Mus musculus [4]", "value": 0.43},
      {"measurement": "Dose/organ", "setting": "Mus musculus [5]", "value": 0.77}
    ]},
    {"molecule": "CC(C[18F])NC[C@@H](O)COc1cccc2[nH]c3ccccc3c12", "note": "(stereo not given in full)", "values": [
      {"measurement": "Dose/organ", "setting": "Mus musculus [1]", "value": 0.09},
      {"measurement": "Dose/organ", "setting": "Mus musculus [2]", "value": 3.14},
      {"measurement": "Dose/organ", "setting": "Mus musculus [3]", "value": 0.93},
      {"measurement": "Dose/organ", "setting": "Mus musculus [4]", "value": 0.17},
      {"measurement": "Dose/organ", "setting": "Mus musculus [5]", "value": 0.76}
    ]}
  ]
}
